Experiments:
[1] = target: Tyrosine-protein kinase receptor UFO (Homo sapiens) (UniProt P30530); experiment: Inhibition of human recombinant AXL at 500 nM in presence of ATP by radiometric assay relative to control
In short: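 Panel of 327 recombinant human kinases, each assayed in vitro by radiometric activity assay in duplicate at a single inhibitor concentration per compound, chosen with reference to its ULK1 inhibition. Activity remaining was expressed as percent of vehicle control, and percent inhibition was calculated as 100 minus percent activity remaining.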

[2] = target: Cyclin-dependent kinase 1 (Homo sapiens) (UniProt P06493); experiment: Inhibition of human recombinant CDC2 at 500 nM in presence of ATP by radiometric assay relative to control
[3] = target: Rho-associated protein kinase 1 (Homo sapiens) (UniProt Q13464); experiment: Inhibition of human recombinant ROCK1 at 500 nM in presence of ATP by radiometric assay relative to control
[4] = target: T1, Ephrin type-B receptor 4 (Homo sapiens) (UniProt P54760); experiment: Inhibition of human recombinant EphB4 at 500 nM related to control ULK1
T1 sequence (whole entry): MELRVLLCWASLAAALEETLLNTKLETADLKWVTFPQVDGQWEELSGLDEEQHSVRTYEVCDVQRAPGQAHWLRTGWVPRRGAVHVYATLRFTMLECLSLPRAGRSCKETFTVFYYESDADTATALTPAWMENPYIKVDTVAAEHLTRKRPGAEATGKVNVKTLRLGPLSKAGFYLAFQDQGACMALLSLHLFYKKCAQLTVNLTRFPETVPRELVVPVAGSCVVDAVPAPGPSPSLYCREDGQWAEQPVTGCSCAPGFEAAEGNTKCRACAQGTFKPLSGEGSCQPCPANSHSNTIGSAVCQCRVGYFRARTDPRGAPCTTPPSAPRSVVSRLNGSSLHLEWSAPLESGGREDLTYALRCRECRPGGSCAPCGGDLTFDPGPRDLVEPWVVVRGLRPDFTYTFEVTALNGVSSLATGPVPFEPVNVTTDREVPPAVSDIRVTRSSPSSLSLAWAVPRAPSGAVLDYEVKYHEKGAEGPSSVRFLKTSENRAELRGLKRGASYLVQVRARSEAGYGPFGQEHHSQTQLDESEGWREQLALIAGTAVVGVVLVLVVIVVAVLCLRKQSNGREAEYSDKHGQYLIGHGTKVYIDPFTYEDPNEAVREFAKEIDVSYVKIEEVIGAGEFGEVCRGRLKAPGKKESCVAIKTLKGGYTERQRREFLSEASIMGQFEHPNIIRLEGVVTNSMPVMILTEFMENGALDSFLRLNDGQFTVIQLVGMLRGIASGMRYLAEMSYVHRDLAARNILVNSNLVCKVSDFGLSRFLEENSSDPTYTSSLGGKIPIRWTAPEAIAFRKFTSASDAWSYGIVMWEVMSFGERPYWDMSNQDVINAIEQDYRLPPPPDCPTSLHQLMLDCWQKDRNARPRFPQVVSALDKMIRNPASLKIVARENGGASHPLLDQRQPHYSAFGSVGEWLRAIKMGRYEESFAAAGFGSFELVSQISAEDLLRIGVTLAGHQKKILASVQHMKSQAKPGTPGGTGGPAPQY

[5] = target: DNA-PK/Ku70/Ku85 (Homo sapiens) (UniProt P78527+P12956+P13010); experiment: Inhibition of human recombinant DNAPK at 15 nM in presence of ATP by radiometric assay relative to control; format: protein-complex assay
[6] = target: Homeodomain-interacting protein kinase 3 (Homo sapiens) (UniProt Q9H422); experiment: Inhibition of human recombinant HIPK3 at 15 nM in presence of ATP by radiometric assay relative to control
[7] = target: T2, Inhibitor of nuclear factor kappa-B kinase subunit beta (Homo sapiens) (UniProt O14920); experiment: Inhibition of human recombinant IKKb at 15 nM in presence of ATP by radiometric assay relative to control
T2 sequence (whole entry): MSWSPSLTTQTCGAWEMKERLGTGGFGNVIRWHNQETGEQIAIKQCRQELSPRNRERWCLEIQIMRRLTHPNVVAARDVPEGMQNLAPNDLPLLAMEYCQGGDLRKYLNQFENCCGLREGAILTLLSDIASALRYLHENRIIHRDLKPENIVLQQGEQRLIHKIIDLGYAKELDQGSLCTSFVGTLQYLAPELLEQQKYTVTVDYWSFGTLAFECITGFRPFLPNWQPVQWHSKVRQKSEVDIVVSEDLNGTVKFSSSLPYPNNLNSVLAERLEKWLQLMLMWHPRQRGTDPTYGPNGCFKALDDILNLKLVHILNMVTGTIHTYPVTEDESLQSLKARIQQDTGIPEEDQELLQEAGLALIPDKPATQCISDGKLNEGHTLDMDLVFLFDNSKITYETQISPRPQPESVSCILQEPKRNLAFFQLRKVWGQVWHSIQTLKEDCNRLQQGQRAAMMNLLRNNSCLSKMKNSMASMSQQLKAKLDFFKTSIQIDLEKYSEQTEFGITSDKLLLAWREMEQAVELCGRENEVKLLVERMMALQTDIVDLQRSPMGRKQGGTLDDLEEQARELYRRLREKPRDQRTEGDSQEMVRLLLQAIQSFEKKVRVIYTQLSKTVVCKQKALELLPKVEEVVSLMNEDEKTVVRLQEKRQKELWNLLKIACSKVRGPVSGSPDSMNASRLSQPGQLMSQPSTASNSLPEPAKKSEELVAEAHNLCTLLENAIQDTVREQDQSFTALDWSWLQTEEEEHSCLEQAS

[8] = target: T3, Testis-specific serine/threonine-protein kinase 3 (Homo sapiens) (UniProt Q96PN8); experiment: Inhibition of human recombinant TSSK3 at 15 nM in presence of ATP by radiometric assay relative to control
T3 sequence (whole entry): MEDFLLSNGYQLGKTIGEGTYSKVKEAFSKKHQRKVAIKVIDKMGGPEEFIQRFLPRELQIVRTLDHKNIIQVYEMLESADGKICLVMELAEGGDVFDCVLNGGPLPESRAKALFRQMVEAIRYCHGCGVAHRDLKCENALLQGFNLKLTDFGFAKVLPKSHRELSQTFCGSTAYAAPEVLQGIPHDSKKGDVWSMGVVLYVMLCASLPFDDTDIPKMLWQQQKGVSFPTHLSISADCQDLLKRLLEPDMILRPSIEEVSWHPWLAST

[9] = target: Serine/threonine-protein kinase 32A (Homo sapiens) (UniProt Q8WU08); experiment: Inhibition of human recombinant YANK1 at 15 nM in presence of ATP by radiometric assay relative to control
[10] = target: Dual specificity protein kinase CLK1 (Homo sapiens) (UniProt P49759); experiment: Inhibition of human recombinant CLK1 at 40 nM in presence of ATP by radiometric assay relative to control
[11] = target: Cyclin-dependent kinase 18 (Homo sapiens) (UniProt Q07002); experiment: Inhibition of human recombinant PCTAIRE3 at 40 nM related to control ULK1

Sequence of Cyclin-dependent kinase 1 (Homo sapiens) (P06493 whole entry, looked up): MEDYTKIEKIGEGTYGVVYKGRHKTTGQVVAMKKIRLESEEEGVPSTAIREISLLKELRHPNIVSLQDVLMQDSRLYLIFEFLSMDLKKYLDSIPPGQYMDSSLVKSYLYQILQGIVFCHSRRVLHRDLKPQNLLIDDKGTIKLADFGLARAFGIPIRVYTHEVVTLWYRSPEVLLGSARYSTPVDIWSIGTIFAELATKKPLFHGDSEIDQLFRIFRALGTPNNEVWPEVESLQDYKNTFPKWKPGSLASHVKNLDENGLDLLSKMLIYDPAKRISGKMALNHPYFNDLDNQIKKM
Sequence of Dual specificity protein kinase CLK1 (Homo sapiens) (P49759 whole entry, looked up): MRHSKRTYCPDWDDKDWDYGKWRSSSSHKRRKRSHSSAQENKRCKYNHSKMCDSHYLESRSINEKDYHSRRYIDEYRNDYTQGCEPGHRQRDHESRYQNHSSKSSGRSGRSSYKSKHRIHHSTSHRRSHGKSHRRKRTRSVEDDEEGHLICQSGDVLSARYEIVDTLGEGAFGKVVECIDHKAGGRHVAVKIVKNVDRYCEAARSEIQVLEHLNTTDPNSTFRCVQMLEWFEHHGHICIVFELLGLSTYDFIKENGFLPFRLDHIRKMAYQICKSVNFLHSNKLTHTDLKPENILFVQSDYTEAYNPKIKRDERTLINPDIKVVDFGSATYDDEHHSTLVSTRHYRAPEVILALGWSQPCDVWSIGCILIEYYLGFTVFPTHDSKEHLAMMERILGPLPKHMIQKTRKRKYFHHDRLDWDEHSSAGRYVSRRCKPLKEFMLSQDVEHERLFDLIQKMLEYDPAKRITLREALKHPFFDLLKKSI
Sequence of Rho-associated protein kinase 1 (Homo sapiens) (Q13464 2-1354 limits assumed): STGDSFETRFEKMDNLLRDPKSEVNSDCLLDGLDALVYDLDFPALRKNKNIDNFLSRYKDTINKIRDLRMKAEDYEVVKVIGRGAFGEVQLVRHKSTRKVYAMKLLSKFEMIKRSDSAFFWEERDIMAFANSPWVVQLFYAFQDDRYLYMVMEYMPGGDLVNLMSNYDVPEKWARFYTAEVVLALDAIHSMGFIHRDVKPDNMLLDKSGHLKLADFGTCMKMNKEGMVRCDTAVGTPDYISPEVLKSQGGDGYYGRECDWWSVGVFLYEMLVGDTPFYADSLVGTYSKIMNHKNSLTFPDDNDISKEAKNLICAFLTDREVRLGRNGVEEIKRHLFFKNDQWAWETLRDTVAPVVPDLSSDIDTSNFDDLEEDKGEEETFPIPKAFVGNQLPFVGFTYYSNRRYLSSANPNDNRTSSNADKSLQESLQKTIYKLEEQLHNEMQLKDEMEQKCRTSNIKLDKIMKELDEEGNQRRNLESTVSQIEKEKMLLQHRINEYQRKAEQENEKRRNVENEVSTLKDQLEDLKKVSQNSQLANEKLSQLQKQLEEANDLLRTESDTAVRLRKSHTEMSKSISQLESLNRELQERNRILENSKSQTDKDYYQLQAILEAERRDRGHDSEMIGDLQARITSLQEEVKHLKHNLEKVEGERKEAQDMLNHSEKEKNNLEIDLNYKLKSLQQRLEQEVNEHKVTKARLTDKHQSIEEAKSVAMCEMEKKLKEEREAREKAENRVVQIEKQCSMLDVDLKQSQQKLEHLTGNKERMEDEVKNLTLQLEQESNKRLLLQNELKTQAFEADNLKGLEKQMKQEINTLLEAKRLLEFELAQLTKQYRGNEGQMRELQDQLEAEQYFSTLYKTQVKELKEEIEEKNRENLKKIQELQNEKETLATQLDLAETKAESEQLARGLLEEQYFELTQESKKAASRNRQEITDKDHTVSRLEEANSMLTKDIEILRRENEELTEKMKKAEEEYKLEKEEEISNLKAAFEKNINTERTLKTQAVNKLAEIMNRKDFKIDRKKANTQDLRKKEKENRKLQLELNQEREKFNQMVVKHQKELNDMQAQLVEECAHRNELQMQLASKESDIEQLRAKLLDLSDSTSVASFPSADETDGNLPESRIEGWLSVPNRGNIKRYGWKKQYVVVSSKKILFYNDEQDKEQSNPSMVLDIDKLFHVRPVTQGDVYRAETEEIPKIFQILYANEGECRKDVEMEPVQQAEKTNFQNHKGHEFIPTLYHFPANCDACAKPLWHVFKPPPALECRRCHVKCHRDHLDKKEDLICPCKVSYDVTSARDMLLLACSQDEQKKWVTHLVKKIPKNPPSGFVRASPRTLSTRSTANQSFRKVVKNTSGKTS
Sequence of Homeodomain-interacting protein kinase 3 (Homo sapiens) (Q9H422 whole entry, looked up): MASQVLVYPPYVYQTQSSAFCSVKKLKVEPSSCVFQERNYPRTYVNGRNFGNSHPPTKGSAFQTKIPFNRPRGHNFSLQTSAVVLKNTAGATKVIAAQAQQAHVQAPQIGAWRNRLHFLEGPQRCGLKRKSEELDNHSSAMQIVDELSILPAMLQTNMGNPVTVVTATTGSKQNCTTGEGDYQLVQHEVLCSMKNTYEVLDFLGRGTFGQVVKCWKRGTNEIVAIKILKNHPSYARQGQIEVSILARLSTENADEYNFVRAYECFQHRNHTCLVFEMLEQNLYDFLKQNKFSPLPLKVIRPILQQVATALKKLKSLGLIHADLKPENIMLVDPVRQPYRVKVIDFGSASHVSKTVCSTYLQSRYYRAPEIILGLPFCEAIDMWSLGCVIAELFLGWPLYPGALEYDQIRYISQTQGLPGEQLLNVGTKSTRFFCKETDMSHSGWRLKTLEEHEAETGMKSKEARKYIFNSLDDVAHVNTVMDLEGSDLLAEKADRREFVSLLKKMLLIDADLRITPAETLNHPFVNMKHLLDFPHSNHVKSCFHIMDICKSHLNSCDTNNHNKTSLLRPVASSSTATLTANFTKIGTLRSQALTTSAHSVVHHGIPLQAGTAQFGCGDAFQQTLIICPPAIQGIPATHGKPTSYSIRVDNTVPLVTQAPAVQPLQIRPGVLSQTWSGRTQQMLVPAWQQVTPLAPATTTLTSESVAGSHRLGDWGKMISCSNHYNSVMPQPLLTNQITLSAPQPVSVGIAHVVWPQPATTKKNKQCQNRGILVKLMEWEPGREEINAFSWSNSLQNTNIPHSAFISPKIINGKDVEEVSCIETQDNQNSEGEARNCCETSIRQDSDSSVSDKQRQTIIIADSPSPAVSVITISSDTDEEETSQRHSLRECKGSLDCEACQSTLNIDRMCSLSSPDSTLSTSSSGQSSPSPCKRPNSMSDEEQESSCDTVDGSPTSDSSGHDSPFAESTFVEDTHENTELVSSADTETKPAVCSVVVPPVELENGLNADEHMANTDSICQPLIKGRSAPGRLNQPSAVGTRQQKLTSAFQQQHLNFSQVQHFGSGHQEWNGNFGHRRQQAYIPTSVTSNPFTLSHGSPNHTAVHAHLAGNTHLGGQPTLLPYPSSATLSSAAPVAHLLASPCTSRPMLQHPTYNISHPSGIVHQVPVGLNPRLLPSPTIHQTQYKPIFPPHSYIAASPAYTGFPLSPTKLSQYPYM
Sequence of Serine/threonine-protein kinase 32A (Homo sapiens) (Q8WU08 whole entry): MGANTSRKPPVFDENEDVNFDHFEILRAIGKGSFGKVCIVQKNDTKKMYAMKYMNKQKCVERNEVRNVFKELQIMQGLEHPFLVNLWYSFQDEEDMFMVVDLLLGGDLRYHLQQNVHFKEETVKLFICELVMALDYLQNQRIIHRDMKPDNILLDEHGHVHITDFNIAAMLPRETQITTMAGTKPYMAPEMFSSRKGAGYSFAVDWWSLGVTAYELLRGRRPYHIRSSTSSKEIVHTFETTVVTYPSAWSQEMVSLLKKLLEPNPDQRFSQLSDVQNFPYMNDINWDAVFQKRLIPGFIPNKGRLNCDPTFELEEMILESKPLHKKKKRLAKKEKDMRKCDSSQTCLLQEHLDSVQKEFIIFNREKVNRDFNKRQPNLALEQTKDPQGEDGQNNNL
Sequence of Tyrosine-protein kinase receptor UFO (Homo sapiens) (P30530 whole entry): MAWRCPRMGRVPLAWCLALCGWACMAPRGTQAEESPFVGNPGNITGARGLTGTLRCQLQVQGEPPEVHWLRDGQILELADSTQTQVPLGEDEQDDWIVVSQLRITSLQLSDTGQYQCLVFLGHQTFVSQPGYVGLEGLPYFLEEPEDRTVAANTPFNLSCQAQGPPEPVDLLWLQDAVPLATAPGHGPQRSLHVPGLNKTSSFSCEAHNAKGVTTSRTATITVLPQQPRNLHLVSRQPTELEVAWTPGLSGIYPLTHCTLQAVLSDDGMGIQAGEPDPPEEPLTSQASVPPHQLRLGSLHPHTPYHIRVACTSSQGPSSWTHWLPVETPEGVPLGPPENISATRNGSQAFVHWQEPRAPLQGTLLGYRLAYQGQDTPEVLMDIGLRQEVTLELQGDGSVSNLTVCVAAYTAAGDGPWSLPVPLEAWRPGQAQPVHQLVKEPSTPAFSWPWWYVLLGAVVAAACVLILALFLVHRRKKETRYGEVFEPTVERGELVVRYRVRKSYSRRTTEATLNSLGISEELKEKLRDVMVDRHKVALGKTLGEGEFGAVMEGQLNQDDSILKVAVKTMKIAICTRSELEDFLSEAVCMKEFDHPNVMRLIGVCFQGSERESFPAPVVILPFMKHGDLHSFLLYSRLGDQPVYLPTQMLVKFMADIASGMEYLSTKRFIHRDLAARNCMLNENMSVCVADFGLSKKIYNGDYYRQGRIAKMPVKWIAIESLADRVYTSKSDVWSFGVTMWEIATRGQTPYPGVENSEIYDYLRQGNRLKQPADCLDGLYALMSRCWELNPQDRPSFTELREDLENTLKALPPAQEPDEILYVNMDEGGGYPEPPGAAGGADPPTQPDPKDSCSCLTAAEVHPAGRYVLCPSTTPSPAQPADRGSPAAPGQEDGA

`CNC(=O)c1ccccc1Oc1nc(Nc2cc(OC)c(OC)c(OC)c2)ncc1Br` gave an inhibition [1] of 5%, an inhibition [2] of 30% and an inhibition [3] of 0%. The fold change (FC) [4] was 0.
`CC(C)[C@H](NC(=O)c1cc(-c2cnn3cc(-c4ccc(OCCN5CCCCC5)cc4)cnc23)cs1)C(F)(F)F` gave an inhibition [5] of 0%, an inhibition [6] of 0% and an inhibition [7] of 0%. The inhibition [8] was 14% and the inhibition [9] was 2%.
`O=C(N[C@@H](C1CC1)C(F)(F)F)c1cc(-c2cnn3cc(-c4ccc(F)cc4)cnc23)cs1` was tested, and the inhibition [10] was 34% and the fold change (FC) [11] was 0.42.

Source: ChEMBL document CHEMBL5653631, “A Potent and Selective ULK1 Inhibitor Suppresses Autophagy and Sensitizes Cancer Cells to Nutrient Stress” (iScience, 2018)
